# Laboratory results reported in ChEMBL document CHEMBL3739360, “Indoline Amide Glucosides from Portulaca oleracea: Isolation, Structure, and DPPH Radical Scavenging Activity” (J Nat Prod, 2015).
# What was measured:
# [1] = Antioxidant activity assessed as DPPH radical scavenging activity after 30 mins by plate reader analysis; format: physicochemical; conditions: for Activity: 0.5 h
# How it was run: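 DPPH radical (150 μM in MeOH, 180 μL) mixed with 20 μL compound in water (solutions 62.5–1000 μM); 30 min, room temperature, dark; absorbance 490 nm. Sample-only blanks in MeOH; water+DPPH and water+MeOH references. Vitamin C as positive control. Scavenging % from corrected absorbances; EC50 by nonlinear regression; triplicate, mean ± SD.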
# [2] = Potency index, ratio of vitamin C EC50 to compound EC50 for DPPH radical scavenging activity
EC50 [1],Activity [1],Compound,Ratio EC50 [2]
35.1 µM,Dose-dependent effect,COc1cc(/C=C/C(=O)N2c3cc(O[C@@H]4O[C@H](CO)[C@@H](O)[C@H](O)[C@H]4O)c(O)cc3C[C@H]2C(=O)O)ccc1O,–
31.6 µM,Dose-dependent effect,COc1cc(/C=C/C(=O)O[C@H]2[C@H](OC[C@H]3O[C@@H](Oc4cc5c(cc4O)C[C@@H](C(=O)O)N5C(=O)/C=C/c4ccc(O[C@@H]5O[C@H](CO)[C@@H](O)[C@H](O)[C@H]5O)cc4)[C@H](O)[C@@H](O)[C@@H]3O)O[C@H](CO)[C@@H](O)[C@@H]2O)ccc1O,–
42.9 µM,Dose-dependent effect,O=C(O)[C@@H]1Cc2cc(O)c(O[C@@H]3O[C@H](CO[C@@H]4O[C@H](CO)[C@@H](O)[C@H](O)[C@H]4O)[C@@H](O)[C@H](O)[C@H]3O)cc2N1C(=O)/C=C/c1ccc(O)cc1,–
15.3 µM,Dose-dependent effect,O=C(/C=C/c1ccc(O)c(O)c1)O[C@H]1[C@H](OC[C@H]2O[C@@H](Oc3cc4c(cc3O)C[C@@H](C(=O)O)N4C(=O)/C=C/c3ccc(O)cc3)[C@H](O)[C@@H](O)[C@@H]2O)O[C@H](CO)[C@@H](O)[C@@H]1O,2
27.6 µM,Dose-dependent effect,COc1cc(/C=C/C(=O)O[C@H]2[C@H](OC[C@H]3O[C@@H](Oc4cc5c(cc4O)C[C@@H](C(=O)O)N5C(=O)/C=C/c4ccc(O)c(OC)c4)[C@H](O)[C@@H](O)[C@@H]3O)O[C@H](CO)[C@@H](O)[C@@H]2O)ccc1O,–
38.3 µM,Dose-dependent effect,O=C(O)[C@@H]1Cc2cc(O)c(O[C@@H]3O[C@H](CO)[C@@H](O)[C@H](O)[C@H]3O)cc2N1C(=O)/C=C/c1ccc(O[C@@H]2O[C@H](CO)[C@@H](O)[C@H](O)[C@H]2O)cc1,–
40.9 µM,Dose-dependent effect,COc1cc(/C=C/C(=O)N2c3cc(O[C@@H]4O[C@H](CO[C@@H]5O[C@H](CO)[C@@H](O)[C@H](O)[C@H]5O)[C@@H](O)[C@H](O)[C@H]4O)c(O)cc3C[C@H]2C(=O)O)ccc1O[C@@H]1O[C@H](CO)[C@@H](O)[C@H](O)[C@H]1O,–
40.1 µM,Dose-dependent effect,COc1cc(/C=C/C(=O)N2c3cc(O[C@@H]4O[C@H](CO[C@@H]5O[C@H](CO)[C@@H](O)[C@H](O)[C@H]5O)[C@@H](O)[C@H](O)[C@H]4O)c(O)cc3C[C@H]2C(=O)O)ccc1O,–
35.1 µM,Dose-dependent effect,O=C(O)[C@@H]1Cc2cc(O)c(O[C@@H]3O[C@H](CO)[C@@H](O)[C@H](O)[C@H]3O)cc2N1C(=O)/C=C/c1ccc(O)cc1,–
29.1 µM,Dose-dependent effect,COc1cc(/C=C/C(=O)O[C@H]2[C@H](OC[C@H]3O[C@@H](Oc4cc5c(cc4O)C[C@@H](C(=O)O)N5C(=O)/C=C/c4ccc(O)cc4)[C@H](O)[C@@H](O)[C@@H]3O)O[C@H](CO)[C@@H](O)[C@@H]2O)ccc1O,–
16.1 µM,Dose-dependent effect,COc1cc(/C=C/C(=O)N2c3cc(O[C@@H]4O[C@H](CO[C@@H]5O[C@H](CO)[C@@H](O)[C@H](O)[C@H]5OC(=O)/C=C/c5ccc(O)c(O)c5)[C@@H](O)[C@H](O)[C@H]4O)c(O)cc3C[C@H]2C(=O)O)ccc1O,2
35.4 µM,Dose-dependent effect,COc1cc(/C=C/C(=O)OC[C@H]2O[C@@H](OC[C@H]3O[C@@H](Oc4cc5c(cc4O)C[C@@H](C(=O)O)N5C(=O)/C=C/c4ccc(O)cc4)[C@H](O)[C@@H](O)[C@@H]3O)[C@H](O)[C@@H](O)[C@@H]2O)ccc1O,–
43.5 µM,Dose-dependent effect,O=C(O)[C@@H]1Cc2cc(O)c(O[C@@H]3O[C@H](CO[C@@H]4O[C@H](CO)[C@@H](O)[C@H](O)[C@H]4O)[C@@H](O)[C@H](O)[C@H]3O)cc2N1C(=O)/C=C/c1ccc(O[C@@H]2O[C@H](CO)[C@@H](O)[C@H](O)[C@H]2O)cc1,–
34.6 µM,Dose-dependent effect,COc1cc(/C=C/C(=O)N2c3cc(O[C@@H]4O[C@H](CO)[C@@H](O)[C@H](O)[C@H]4O)c(O)cc3C[C@H]2C(=O)O)ccc1O[C@@H]1O[C@H](CO)[C@@H](O)[C@H](O)[C@H]1O,–
30.2 µM,–,O=C1O[C@H]([C@@H](O)CO)C(O)=C1O [ASCORBIC ACID],–
